Experimental data gathered from unrelated publications.
Target: Vascular endothelial growth factor receptor 2 (KDR, Homo sapiens, UniProt P35968)

Structure (SMILES)	test	conditions	endpoint	value
COc1ncccc1-c1cnn2ccc(N3CCN(C(=O)OC(C)C)CC3)nc12	binding, competition with immobilised ligand	1 µM	remaining binding	100%
Cc1nn(C)cc1-c1nc2c(N3CCN(Cc4ccc(Cl)cc4)CC3)c(Cl)cnc2[nH]1	binding, competition with immobilised ligand	1 µM	remaining binding	12%
COCc1c(-c2cc3cc(C)cc(OC)c3s2)c2c(N)ncnn2c1CN1CCNC(=O)C1	cell-free assay, competition with immobilised ligand	1 µM	inhibition	81%
O=c1[nH]c2ccccc2n1C1CCN(Cc2ccc(-c3[nH]c4cc5ncnc5cc4nc3-c3ccccc3)cc2)CC1	cell-free assay	0.5 µM	remaining signal	90.9%
Cn1cncc1[C@](O)(COc1ccc(C#N)cc1-c1ccc(OC(F)(F)F)cc1)c1ccc(C#N)cc1	cell-free assay, competition with immobilised ligand	1 µM	remaining binding	96%
C#Cc1n[nH]c2c(-c3cn([C@@H](C)c4ccccc4)c(=O)[nH]c3=O)cc(F)cc12	enzyme activity, inhibitor	0.1 µM	inhibition	5.3%
COc1ccc2c(c1)/C(=C/c1cnc[nH]1)C(=O)N2	cell-free assay	0.5 µM	remaining signal	78.7%
Cn1cc(-c2cc(F)cc(N3CCn4c(cc5c4CCCC5)C3=O)c2CO)cc(Nc2ccc(N3CCN(C4COC4)CC3)cn2)c1=O	enzyme activity, inhibitor	0.1 µM	inhibition	12%
Nc1ncc(-c2nc(N3CCOCC3)nc(N3CCOCC3)n2)c(C(F)F)n1	cell-free assay, competition with immobilised ligand	10 µM	remaining binding	41%
C#Cc1n[nH]c2c(-c3cn([C@@H](C)c4ccccn4)c(=O)[nH]c3=O)cc(F)cc12	enzyme activity, inhibitor	0.1 µM	inhibition	6.6%
